Data published in ChEMBL document CHEMBL4190239, “A novel structural class of coumarin-chalcone fibrates as PPARα/γ agonists with potent antioxidant activities: Design, synthesis, biological evaluation and molecular docking studies” (Eur J Med Chem, 2017).

Tests used:
[1] = target: T1, Peroxisome proliferator-activated receptor gamma (Homo sapiens) (UniProt P37231); assay: Agonist activity at GAL4-fused PPARgamma LBD (unknown origin) expressed in HEK293 cells assessed as receptor transactivation at 10 uM after 18 hrs by dual luciferase reporter gene assay; format: cell-based
T1 sequence (whole entry): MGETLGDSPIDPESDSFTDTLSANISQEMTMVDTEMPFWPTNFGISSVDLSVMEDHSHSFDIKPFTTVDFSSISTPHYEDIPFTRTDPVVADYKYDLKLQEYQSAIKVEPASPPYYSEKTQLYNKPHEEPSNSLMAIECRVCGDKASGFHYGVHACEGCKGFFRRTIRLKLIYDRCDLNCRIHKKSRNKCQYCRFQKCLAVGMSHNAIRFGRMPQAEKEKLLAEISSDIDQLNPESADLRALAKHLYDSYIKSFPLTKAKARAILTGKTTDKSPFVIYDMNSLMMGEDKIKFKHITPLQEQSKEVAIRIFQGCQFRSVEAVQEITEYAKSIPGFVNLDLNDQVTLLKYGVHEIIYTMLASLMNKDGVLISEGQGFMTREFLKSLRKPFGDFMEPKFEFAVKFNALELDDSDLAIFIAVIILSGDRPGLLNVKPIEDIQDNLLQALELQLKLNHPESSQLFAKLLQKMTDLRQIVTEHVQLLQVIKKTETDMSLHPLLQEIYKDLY
Outline: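 HEK293 grown in DMEM/10% FBS to 70–80% confluence, plated, switched to FCS-free medium, transiently transfected per well with GAL4-PPARγLBD plasmid (30 ng), reporter (50 ng), renilla normalization vector (20 ng) and pGEM carrier (40 ng). Ligand added 8 h post-transfection for 18 h; firefly and renilla luciferase read by dual-luciferase kit; activation expressed as fold.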

[2] = Antioxidant activity assessed as ABTS radical scavenging activity after 30 mins; format: functional
[3] = target: T2, Peroxisome proliferator-activated receptor gamma (Homo sapiens, UniProt P37231); assay: Agonist activity at GAL4-fused PPARgamma LBD (unknown origin) expressed in HEK293 cells assessed as receptor transactivation after 18 hrs by dual luciferase reporter gene assay; format: cell-based
T2 sequence (P37231 whole entry): T1 sequence (whole entry)

[4] = target: T3, Peroxisome proliferator-activated receptor alpha (Homo sapiens, UniProt Q07869); assay: Agonist activity at GAL4-fused PPARalpha LBD (unknown origin) expressed in HEK293 cells assessed as receptor transactivation after 18 hrs by dual luciferase reporter gene assay; format: cell-based
T3 sequence (Q07869 whole entry): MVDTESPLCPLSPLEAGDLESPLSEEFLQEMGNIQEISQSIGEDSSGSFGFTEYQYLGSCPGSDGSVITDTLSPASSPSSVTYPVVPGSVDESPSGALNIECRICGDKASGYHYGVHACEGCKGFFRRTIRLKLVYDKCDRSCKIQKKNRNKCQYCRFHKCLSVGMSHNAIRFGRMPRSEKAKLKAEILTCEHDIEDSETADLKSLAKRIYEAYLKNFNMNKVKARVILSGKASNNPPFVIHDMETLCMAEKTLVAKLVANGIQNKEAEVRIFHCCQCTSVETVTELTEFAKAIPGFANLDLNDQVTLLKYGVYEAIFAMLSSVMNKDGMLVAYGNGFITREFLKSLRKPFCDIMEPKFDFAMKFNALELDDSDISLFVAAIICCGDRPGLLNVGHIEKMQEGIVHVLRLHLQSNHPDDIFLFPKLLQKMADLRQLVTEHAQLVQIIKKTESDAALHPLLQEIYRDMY

SMILES	fold change (FC) [1]	IC50 [2]	EC50 ([3]; read-out: EC50)	EC50 ([4]; hek293)	EC50 ([3]; hek293)	EC50 ([4]; read-out: EC50)
CCOC(=O)C(C)(C)Oc1ccc(C(=O)c2cc3cc(C(C)(C)C)cc(C(C)(C)C)c3oc2=O)cc1	0.81	> 100 µM	–	–	–	–
CCOC(=O)C(C)(C)Oc1ccc(C(=O)C2Cc3ccccc3OC2=O)cc1 (stereo not given)	–	9.4 µM	39.7 µM	Not Active	–	–
CCOC(=O)C(C)(C)Oc1ccc(C(=O)c2cc3c(ccc4ccccc43)oc2=O)cc1	0.83	> 100 µM	–	–	–	–
CCOC(=O)C(C)(C)Oc1ccc(C(=O)C2Cc3cc(OC)c(OC)cc3OC2=O)cc1 (stereo not given)	0.9	17.1 µM	–	–	–	–
CCOC(=O)C(C)(C)Oc1ccc(C(=O)C2Cc3cc(C)ccc3OC2=O)cc1 (stereo not given)	0.8	10.3 µM	–	–	–	–
CC(C)(Oc1ccc(C(=O)c2cc3c(ccc4ccccc43)oc2=O)cc1)C(=O)O	–	> 100 µM	56.7 µM	Not Active	–	–
CCOC(=O)C(C)(C)Oc1ccc(C(=O)c2cc3cc(OC)c(OC)cc3oc2=O)cc1	1.01	> 100 µM	–	–	–	–
Cc1c(C)c2c(c(C)c1O)CCC(C)(C(=O)O)O2 (stereo not given) [TROLOX]	–	24.8 µM	–	–	–	–
CC(C)(Oc1ccc(C(=O)c2cc3ccccc3oc2=O)cc1)C(=O)O	–	> 100 µM	3.67 µM	–	–	11 µM
CCOC(=O)C(C)(C)Oc1ccc(C(=O)C2Cc3c(ccc4ccccc34)OC2=O)cc1 (stereo not given)	1.05	15 µM	–	–	–	–

Further lines, results first:

fold change (FC) [1]	IC50 [2]	EC50 ([3]; read-out: EC50)	EC50 ([4]; hek293)	EC50 ([3]; hek293)	EC50 ([4]; read-out: EC50)	SMILES
–	> 100 µM	–	Not Active	Not Active	–	CCOC(=O)C(C)(C)Oc1ccc(C(=O)c2cc3cc(N)ccc3oc2=O)cc1
1.04	> 100 µM	–	–	–	–	Cc1ccc2oc(=O)c(C(=O)c3ccc(OC(C)(C)C(=O)O)cc3)cc2c1
0.95	> 100 µM	–	–	–	–	CCOC(=O)C(C)(C)Oc1ccc(C(=O)c2cc3cc(Cl)ccc3oc2=O)cc1
–	> 100 µM	–	Not Active	Not Active	–	CCOC(=O)C(C)(C)Oc1ccc(C(=O)c2cc3cc(F)ccc3oc2=O)cc1
–	18.6 µM	0.91 µM	–	–	6.99 µM	CCOC(=O)C(C)(C)Oc1ccc(C(=O)c2cc3cc([N+](=O)[O-])ccc3oc2=O)cc1
1.01	8.51 µM	–	–	–	–	CCOC(=O)C(C)(C)Oc1ccc(C(=O)c2cc3cc(C)ccc3oc2=O)cc1
–	> 100 µM	5.19 µM	–	–	12.7 µM	CCOC(=O)C(C)(C)Oc1ccc(C(=O)c2cc3ccccc3oc2=O)cc1
